Reference: article PMC7007182 (Molecular imaging and biology, 2020)
Residues, ends and D or L forms follow the SMILES beside them. *: point of attachment. NOTA(2S-Bn(4-NHCS)) = O=C(O)CN1CCN(CC(=O)O)C[C@H](Cc2ccc(NC(=S)*)cc2)N(CC(=O)O)CC1

Columns and labels:
[1] = In vitro stability in mouse serum; type: in vitro ADME; conditions: mouse serum at 37 °C, 2 h incubation, HPLC analysis
Method in brief: (§1)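 Radiotracer prepared by Al[18F]F chelation: peptide, AlCl3, acetic acid and acetonitrile with [18F]fluoride, heated at 100 °C for 10 min. Product purified on a C18 cartridge, eluted with ethanol/10 mM HCl, diluted in saline and sterile-filtered. Incubated 2 h in PBS (room temperature) or mouse serum (37 °C). Percent intact tracer by reverse-phase HPLC.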

[2] = In vitro stability in PBS; type: physicochemical; conditions: PBS at room temperature, 2 h incubation, HPLC analysis
Method in brief: as §1

[3] = system: GPC3-positive HepG2 cells; assay: Cell efflux in GPC3-positive HepG2 cells; type: cell-based; conditions: for cell-associated radioactivity at end of efflux study: end of 1 h efflux study; for cell-associated radioactivity at start of efflux study: start of 1 h efflux study
Method in brief: (§2)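 Efflux of the Al[18F]F-chelated radiolabelled peptide was followed over time in GPC3-positive HepG2 and GPC3-negative McA-RH7777 hepatoma cells. Cell-associated radioactivity was tracked across the efflux period. n = 4 per group; mean ± SD.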

HepG2 cells = assay: Internalization in HepG2 cells; type: cell-based; conditions: HepG2 cells at 2 h
[4] = system: GPC3-positive HepG2 cells; assay: Cellular uptake in GPC3-positive HepG2 cells; type: cell-based; conditions: 60 min incubation, peak value; n = 4/group, mean ± SD
Method in brief: (§3)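 Uptake of the Al[18F]F-labelled peptide (radiochemical purity >97 % by HPLC) was measured as a time course in GPC3-positive HepG2 and GPC3-negative McA-RH7777 cells. Uptake is expressed as a percentage. n = 4 per group; mean ± SD.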

[5] = MicroPET/CT imaging, GPC3-positive HepG2 tumor model; type: in vivo, nude mice; conditions: nude, mouse, iv, 5.55 MBq, total radioactivity
Method in brief: (§4)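 Nude mice carried subcutaneous HepG2 or McA-RH7777 xenografts (n = 3 per group). Each received 5.55 MBq tracer i.v. under isoflurane. 10-min static microPET/CT scans at 30, 60 and 120 min; 3D-OSEM reconstruction, CT attenuation correction, decay-corrected. %ID/g from ROIs drawn over entire organs. Tumor/muscle, tumor/liver and tumor/kidney ratios calculated from PET data. Mean ± SD; ANOVA or t test.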

[6] = Ex vivo biodistribution, HepG2 tumor model; type: in vivo, mice; conditions: mouse, total radioactivity
[7] = system: GPC3-negative McA-RH7777 cells; assay: Cell efflux in GPC3-negative McA-RH7777 cells; type: cell-based; conditions: efflux study
Method in brief: as §2

[8] = system: GPC3-negative McA-RH7777 cells; assay: Cellular uptake in GPC3-negative McA-RH7777 cells; type: cell-based; conditions: 60 min incubation; n = 4/group, mean ± SD
Method in brief: as §3

[9] = MicroPET/CT imaging, GPC3-negative McA-RH7777 tumor model; type: in vivo, nude mice; conditions: nude, mouse, iv, 5.55 MBq, total radioactivity
Method in brief: as §4

| intact radiotracer in mouse serum [1] | intact radiotracer in PBS [2] | tissue to tissue ratio at 1 h ([5]; HepG2 tumor / kidneys) | tissue to tissue ratio at 0.5 h ([5]; HepG2 tumor / liver) | tissue to tissue ratio at 1 h ([5]; HepG2 tumor / liver) | tissue to tissue ratio at 2 h ([5]; HepG2 tumor / liver) | tissue to tissue ratio at 0.5 h ([5]; HepG2 tumor / muscle) | tissue to tissue ratio at 1 h ([5]; HepG2 tumor / muscle) | tissue to tissue ratio at 2 h ([5]; HepG2 tumor / muscle) | tissue uptake at 0.5 h ([5]; HepG2 tumor) | tissue uptake at 1 h ([5]; HepG2 tumor) | tissue uptake at 2 h ([5]; HepG2 tumor) | tissue uptake at 0.5 h ([5]; kidneys) | tissue uptake at 1 h ([5]; kidneys) | tissue uptake at 0.5 h ([5]; liver) | tissue uptake at 1 h ([5]; liver) | Compound | cell-associated radioactivity at end of efflux study [3] | cell-associated radioactivity at start of efflux study [3] | internalization (HepG2 cells) | cell uptake in HepG2 cells [4] | further results |
| --- | --- | --- | --- | --- | --- | --- | --- | --- | --- | --- | --- | --- | --- | --- | --- | --- | --- | --- | --- | --- | --- |
| > 95% | > 95% |  |  |  |  |  |  |  |  |  |  |  |  |  |  | CC(C)C[C@H](NC(=O)[C@H](CCCNC(=N)N)NC(=S)Nc1ccc(C[C@H]2CN(CC(=O)O)CCN(CC(=O)O)CCN2CC(=O)O)cc1)C(=O)N[C@@H](CC(N)=O)C(=O)N[C@H](C(=O)NCC(=O)NCC(=O)N[C@H](C(=O)N[C@@H](Cc1ccc(O)cc1)C(=O)N[C@@H](Cc1ccccc1)C(=O)N[C@@H](CC(C)C)C(=O)N[C@H](C(=O)N[C@H](C(=O)N[C@@H](CCCNC(=N)N)C(=O)N[C@@H](CCC(N)=O)C(=O)O)[C@@H](C)O)[C@@H](C)O)[C@@H](C)O)C(C)C [Al[^18F]F-GP2076] ({NOTA(2S-Bn(4-NHCS))}-RLNVGGTYFLTTRQ-OH; N-terminus and C-terminus assumed) [listing 1 of 2 here] | 0.21% | 1.04% | < 10 % of cell uptake | 1.08 ± 0.04% |  |
|  |  | 0.31 ± 0.04 | 0.43 ± 0.06 | 0.59 ± 0.14 | 0.46 ± 0.4 | 5.56 ± 1.36 | 5.13 ± 2.08 | 2.68 ± 0.29 | 2.2 ± 0.36 %ID/g | 2.13 ± 0.55 %ID/g | 0.73 ± 0.32 %ID/g | 9.83 ± 3.69 %ID/g | 7.03 ± 2.32 %ID/g | 5.1 ± 0.53 %ID/g | 3.7 ± 0.98 %ID/g | CC(C)C[C@H](NC(=O)[C@H](CCCNC(=N)N)NC(=S)Nc1ccc(C[C@H]2CN(CC(=O)O)CCN(CC(=O)O)CCN2CC(=O)O)cc1)C(=O)N[C@@H](CC(N)=O)C(=O)N[C@H](C(=O)NCC(=O)NCC(=O)N[C@H](C(=O)N[C@@H](Cc1ccc(O)cc1)C(=O)N[C@@H](Cc1ccccc1)C(=O)N[C@@H](CC(C)C)C(=O)N[C@H](C(=O)N[C@H](C(=O)N[C@@H](CCCNC(=N)N)C(=O)N[C@@H](CCC(N)=O)C(=O)O)[C@@H](C)O)[C@@H](C)O)[C@@H](C)O)C(C)C [Al[^18F]F-GP2076] ({NOTA(2S-Bn(4-NHCS))}-RLNVGGTYFLTTRQ-OH; N-terminus and C-terminus assumed) [listing 2 of 2 here] |  |  |  |  | tissue uptake at 1 h ([6]; HepG2 tumor): 1.13 ± 0.02 %ID/g; tissue uptake at 1 h ([6]; liver): 2.3 ± 0.56 %ID/g |
| > 98% | > 98% |  |  |  |  |  |  |  |  |  |  |  |  |  |  | CC(C)C[C@H](NC(=O)[C@H](CCCNC(=N)N)NC(=O)[C@H](CC(N)=O)NC(=O)[C@H](CC(=O)O)NC(=O)[C@H](CCCNC(=N)N)NC(=O)CNC(=O)CNC(=O)CNC(=S)Nc1ccc(C[C@H]2CN(CC(=O)O)CCN(CC(=O)O)CCN2CC(=O)O)cc1)C(=O)N[C@@H](CC(N)=O)C(=O)N[C@H](C(=O)NCC(=O)NCC(=O)N[C@H](C(=O)N[C@@H](Cc1ccc(O)cc1)C(=O)N[C@@H](Cc1ccccc1)C(=O)N[C@@H](CC(C)C)C(=O)N[C@H](C(=O)N[C@H](C(=O)N[C@@H](CCCNC(=N)N)C(=O)N[C@@H](CCC(N)=O)C(=O)O)[C@@H](C)O)[C@@H](C)O)[C@@H](C)O)C(C)C [Al[^18F]F-GP2633] ({NOTA(2S-Bn(4-NHCS))}-GGGRDNRLNVGGTYFLTTRQ-OH; N-terminus and C-terminus assumed) [listing 1 of 2 here] | 0.27% | 1.13% | < 10 % of cell uptake | 1.15 ± 0.05% | time for radioactivity to wash out to the baseline [7]: ≤ 5 min; cellular uptake in McA-RH7777 cells [8]: 0.30 ± 0.03% |
|  |  | 0.09 ± 0.01 | 1.77 ± 0.2 | 2 ± 0.18 | 1.28 ± 0.25 | 9.11 ± 0.79 | 12.2 ± 0.62 | 6.2 ± 1.8 | 3.13 ± 0.31 %ID/g | 3.37 ± 0.35 %ID/g | 1.3 ± 0.17 %ID/g | 39.4 ± 0.98 %ID/g | 36.9 ± 2.05 %ID/g | 1.8 ± 0.36 %ID/g | 1.7 ± 0.26 %ID/g | CC(C)C[C@H](NC(=O)[C@H](CCCNC(=N)N)NC(=O)[C@H](CC(N)=O)NC(=O)[C@H](CC(=O)O)NC(=O)[C@H](CCCNC(=N)N)NC(=O)CNC(=O)CNC(=O)CNC(=S)Nc1ccc(C[C@H]2CN(CC(=O)O)CCN(CC(=O)O)CCN2CC(=O)O)cc1)C(=O)N[C@@H](CC(N)=O)C(=O)N[C@H](C(=O)NCC(=O)NCC(=O)N[C@H](C(=O)N[C@@H](Cc1ccc(O)cc1)C(=O)N[C@@H](Cc1ccccc1)C(=O)N[C@@H](CC(C)C)C(=O)N[C@H](C(=O)N[C@H](C(=O)N[C@@H](CCCNC(=N)N)C(=O)N[C@@H](CCC(N)=O)C(=O)O)[C@@H](C)O)[C@@H](C)O)[C@@H](C)O)C(C)C [Al[^18F]F-GP2633] ({NOTA(2S-Bn(4-NHCS))}-GGGRDNRLNVGGTYFLTTRQ-OH; N-terminus and C-terminus assumed) [listing 2 of 2 here] |  |  |  |  | tissue uptake at 1 h ([6]; HepG2 tumor): 1.96 ± 0.29 %ID/g; tissue uptake at 1 h ([6]; liver): 0.97 ± 0.07 %ID/g; tissue to tissue ratio at 0.5 h ([9]; McA-RH7777 tumor / muscle): 3.87 ± 1.97; tissue to tissue ratio at 1 h ([9]; McA-RH7777 tumor / muscle): 6.2 ± 2.67; tissue uptake at 0.5 h ([9]; McA-RH7777 tumor): 1.75 ± 0.05 %ID/g; tissue uptake at 1 h ([9]; McA-RH7777 tumor): 1.64 ± 0.03 %ID/g; tissue uptake at 2 h ([9]; McA-RH7777 tumor): 0.66 ± 0.06 %ID/g |
